The list is not random: actives were taken first. Their share in the collection is about 1.3%.
NTR1 ag = NTR1 (human) agonism | P30989 | NTR1-U2OS beta-arrestin-GFP spot imaging, agonist mode | activation, % at 20 µM | actives 0.17% (n = 330,000);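 active = activation at or above 40% of the spot to cytoplasm intensity ratio, with at least 20 cells analyzed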;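 also: 0% = DMSO without peptide and 100% = 100 nM NTR1 peptide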
PLC-beta3 inh = blocks human PLC-beta3 enzyme activity; inhibition, % at 12.2 µM; Q01970; Purified PLC-beta3, fluorogenic substrate, fluorescence; actives 0.18% (n = 370,000); in the data active = inhibition above about 11%;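 also: 0% = median of compound wells on plate and 100% = full blocker control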
Target sequence (Q01970 whole entry, looked up): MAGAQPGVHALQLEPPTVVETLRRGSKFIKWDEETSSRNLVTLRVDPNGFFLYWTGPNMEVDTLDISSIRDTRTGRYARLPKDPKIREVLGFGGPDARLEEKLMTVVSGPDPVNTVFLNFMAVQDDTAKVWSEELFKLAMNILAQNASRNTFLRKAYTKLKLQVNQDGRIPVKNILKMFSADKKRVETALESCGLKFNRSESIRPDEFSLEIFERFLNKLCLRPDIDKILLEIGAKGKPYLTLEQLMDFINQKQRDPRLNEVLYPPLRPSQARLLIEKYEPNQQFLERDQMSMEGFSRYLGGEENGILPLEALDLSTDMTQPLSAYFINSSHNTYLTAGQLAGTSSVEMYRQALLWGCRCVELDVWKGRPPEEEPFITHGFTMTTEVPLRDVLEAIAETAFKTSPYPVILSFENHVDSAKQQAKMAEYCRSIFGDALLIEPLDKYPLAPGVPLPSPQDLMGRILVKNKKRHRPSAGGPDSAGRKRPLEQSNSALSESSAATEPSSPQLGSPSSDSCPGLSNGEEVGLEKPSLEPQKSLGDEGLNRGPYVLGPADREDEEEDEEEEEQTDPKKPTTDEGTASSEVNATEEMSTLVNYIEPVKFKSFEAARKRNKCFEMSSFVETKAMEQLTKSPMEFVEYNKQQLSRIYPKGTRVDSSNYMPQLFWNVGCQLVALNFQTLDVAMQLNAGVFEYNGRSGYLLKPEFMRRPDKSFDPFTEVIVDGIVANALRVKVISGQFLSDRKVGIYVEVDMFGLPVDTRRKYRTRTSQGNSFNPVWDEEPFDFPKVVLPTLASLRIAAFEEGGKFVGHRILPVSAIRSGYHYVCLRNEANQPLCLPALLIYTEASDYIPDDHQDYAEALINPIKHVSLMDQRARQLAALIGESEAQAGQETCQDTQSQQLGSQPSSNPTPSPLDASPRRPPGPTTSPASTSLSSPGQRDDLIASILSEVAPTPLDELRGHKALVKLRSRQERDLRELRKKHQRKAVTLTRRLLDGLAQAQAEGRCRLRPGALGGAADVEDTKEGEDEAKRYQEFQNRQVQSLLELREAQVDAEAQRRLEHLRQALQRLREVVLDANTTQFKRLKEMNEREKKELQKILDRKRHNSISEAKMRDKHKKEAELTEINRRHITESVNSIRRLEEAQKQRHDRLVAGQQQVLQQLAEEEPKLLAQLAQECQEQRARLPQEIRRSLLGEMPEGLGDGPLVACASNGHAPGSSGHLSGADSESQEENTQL
PLCg1 inh = blocks human PLC-gamma1 enzyme activity; actives 0.84% (n = 370,000); purified PLC-gamma1, fluorogenic substrate, fluorescence; AID 720700; P19174; inhibition, % at 12.2 µM
Arr AP2 block = inhibitors of human beta-arrestin and AP2 interaction; actives 0.31% (n = 340,000); inhibition, % at 10 µM; AID 504490; FITC-arrestin peptide / GST-AP2 beads, flow cytometry; AP2 beta2 appendage carries R879A mutation;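 active = inhibition above a set limit, near 3 SD of compounds lacking own fluorescence, cut at about 54% in these data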;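 also: plate controls were DMSO wells for no effect and 5 µM unlabelled arrestin peptide for full effect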
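System: GST-AP2 R879A glutathione beads | Also added: FITC-arrestin peptide, 50 nM | Times: 12 min plus 1 h, RT | Signal: Bead flow cytometry, FITC channel | Buffer or medium: PBS with 0.05% Tween 20 and 0.1% BSA | Read-out basis: Percent drop in bead-associated FITC signal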
PLCgamma1 ctr = PLC-gamma1 inhibition, counter-screen for PLC-beta3 hits; shares compounds with PLCg1 inh; purified PLC-gamma1, fluorogenic substrate, fluorescence; inhibition, % at 12.3 µM; actives 3.1% (n = 3,300); AID 743258
PLCbeta3 conf = confirmation of human PLC-beta3 inhibitors. actives 1% (n = 3,300). shares compounds with PLCg1 inh. inhibition, % at 12.3 µM. purified PLC-beta3, fluorogenic substrate fluorescence; in the data active = inhibition above about 11%
An asterisk follows results filed as active; nt = no result shown. Rule as the data show it, unless noted: active = inhibition above about 9.5%; inactive = the rest.

SMILES	NTR1 ag	PLC-beta3 inh	PLCg1 inh	Arr AP2 block	PLCgamma1 ctr	PLCbeta3 conf
COc1ccc(OC)c(/C=N/n2c(COc3ccccc3)n[nH]c2=S)c1	1	-78	-49	-3	nt	nt
O=C(NCC1CCN(C(=O)C(=O)c2cc3ccccc3o2)CC1)c1ccncc1	nt	4	0	nt	nt	nt
O=C(Cc1cccs1)N1CCC(c2nc3c(nnn3Cc3ccccc3Cl)c(=O)[nH]2)CC1	4	17*	18*	0	11*	16*
CC1=NN(c2ccccc2)C(=O)C1/C=C1/NC(=S)NC1=O (stereo not drawn)	1	-8	-5	11	nt	nt
Cc1ccc(-c2nnc3n2N=C(c2ccc(-c4ccccc4)cc2)CS3)cc1	nt	2	-1	nt	nt	nt
CC(=O)N(Cc1cccnc1)c1cccc(-c2nc3ccccc3s2)c1	1	-3	9.8*	34	-5	-6
CC(=O)Nc1cccc(-c2nnc3c4ccccc4c(C)nn23)c1	1	nt	nt	nt	nt	nt
O=C(CSc1nncn1-c1ccccc1)Nc1ccc(N2CCOCC2)cc1	0	1	9.8*	-10	-4	-2
Cc1ccc(OCC(=O)Nc2sc3c(c2C#N)CC(C)(C)NC3(C)C)cc1	1	-51	10*	7	-3	2
O=c1c2ccccc2[nH]c(=S)n1CCN1CCN(Cc2ccccc2)CC1	-1	6	11*	-5	2	-5
O=C(COc1ccc(S(=O)(=O)N2CCOCC2)cc1)NC1CC1	-1	2	10*	-7	1	3
CCN(CC)C(=O)C1=C(C)N(Cc2ccc(C(C)(C)C)cc2)C(=O)C(CC(=O)NC2CCCC2)C1 (stereo not drawn)	nt	5	11*	nt	-5	2
Cc1ccc(NC(=O)CN(C)C(=O)Cc2ccc(Cl)cc2Cl)cc1	0	0	11*	8	-10	-6
O=C(Nc1ccc(Cl)cc1)c1ccc(CN2CCc3ccccc3C2)cc1	7	-5	13*	-3	0	1
COCCN(Cc1ccccc1)C(=S)Nc1ccc(Cl)cc1	2	-6	13*	15	-1	-3
COc1cc(NS(=O)(=O)c2ccc(NC(=S)NC(=O)c3ccco3)cc2)nc(OC)n1	0	-9	0	-18	nt	nt
O=C(Nc1cccc([N+](=O)[O-])c1)Nc1cccc([N+](=O)[O-])c1	4	-2	0	12	nt	nt
C=CCOc1ccc(/C(O)=C2/C(=O)C(=O)N(CCCN3CCOCC3)C2c2ccccc2)cc1 (stereo not drawn)	-2	1	11*	3	-4	-2
COC(=O)[C@]12C[C@H](CC(=O)N3CCSCC3)C(=O)N(CCc3ccc(OC)c(OC)c3)C1=C[C@H](C1CCCC1)O[C@@H]2C	nt	1	0	nt	nt	nt
Cc1cccc(C(C)C)c1NC(=O)COC(=O)c1cc2ccccc2oc1=O	0	-26	-10	28	nt	nt
O=C(CSc1nnnn1C1CCCCC1)N1CCN(C(=O)c2ccco2)CC1	1	-4	12*	3	-5	0
COC(=O)c1cc2c(c3c4cc(C)ccc4n(S(=O)(=O)c4ccc(OC)cc4)c13)C(=O)N(C)C2	nt	-49	-37	nt	nt	nt
COc1ccc(CSc2nnc(C)n2N)cc1[N+](=O)[O-]	-1	-3	10*	33	-4	-2
CC(=O)c1ccc(NC(=S)NC(NC(=O)c2ccco2)C(Cl)(Cl)Cl)cc1 (stereo not drawn)	5	12*	8	22	3	-1
O=[N+]([O-])c1cc(Br)c(Nc2ccccc2)c([N+](=O)[O-])c1	39	-4	7	-26	nt	nt
SMILES	NTR1 ag	PLC-beta3 inh	PLCg1 inh	Arr AP2 block	PLCgamma1 ctr	PLCbeta3 conf
Cc1ccc(-c2c(C(=O)N/N=C/c3cccs3)nnn2-c2nonc2N)cc1	1	nt	nt	28	nt	nt
CCCN1CCN(C(=O)Cn2nc(C)n3c(cc4c(OC)cccc43)c2=O)CC1	nt	-297	-207	21	nt	nt
COc1ccc(-c2cc(C(=O)Nc3cc(C)nn3-c3ccccc3)no2)cc1	-1	0	1	7	nt	nt
COc1ccc(-c2ccc(C)cc2)cc1[C@H]1[C@H]2C=CC[C@@H](C)[C@@H]2C(=O)N1Cc1ccccc1	-4	11*	5	17	-6	-3
O=C(O)C1CCCCN1C(=O)c1ccc(S(=O)(=O)N2CCCC2)cc1 (stereo not drawn)	-1	1	9.7*	-12	-3	0
O=C(Cc1cccs1)NCc1cccc(CNC(=O)Cc2cccs2)c1	-2	3	5	6	nt	nt

Bioassay records deposited in PubChem BioAssay by several laboratories.
